HTRA1 inh = inhibitors of human serine peptidase HTRA1; Q92743; recombinant HTRA1, FP-rhodamine activity-based probe, fluorescence polarization; inhibition, % at 5.96 µM; 0.5% of 340,000 active; AID 504803; in the data active = inhibition above about 36%;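 also: 0% = enzyme with DMSO and 100% = wells lacking enzyme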
Tn6 DDE FP = DD(E)-Tn6 binding inhibition, primary FP screen; Fibrin DD(E) TRITC-Tn6 fluorescence polarization displacement; inhibition, % at 8.3 µM; 0.21% of 370,000 active; AID 720509;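 active = inhibition above a per-campaign cutoff: mean of compounds within control limits plus 3 SD, cut at about 15% in these data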;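 also: 0% = median of all compound wells on the plate and 100% = blocking peptide control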
SIAE inh = human SIAE inhibition, primary screen; inhibition, % at 9.66 µM; 0.69% of 370,000 active; AID 1053197; SIAE FP-Rh probe binding, fluorescence polarization;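 active = inhibition above a cutoff: mean of compounds within the control limits plus 3 SD of those, cut at about 17% in these data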;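 also: 0% = plate median of compound wells and 100% = probe without SIAE protein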
DDE Tn7 FP inh = disrupts Tn7 cyclic peptide binding to fibrin D-Dimer-E complex; inhibition, % at 8.3 µM; FP displacement of FITC-Tn7 peptide from fibrin DD(E); 0% = median of compound wells per plate; 0.13% of 370,000 active; P02675; AID 720508;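 active = inhibition above the mean of compounds falling within the control limits plus 3 SD of them, cut at about 14% in these data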;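 also: 0% = plate median of compound wells and 100% = 10 µM Aha-Tn7 peptide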
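Also added: labelled Tn7 tracer, 0.1 µM; Assay system: human fibrin DD(E) protein; Amount: 2 µM fibrin DD(E); Schedule: 10 min compound pre-incubation, 3 h probe incubation at room temperature; Repeats: one replicate per compound; Read-out basis: percent inhibition; Measured by: fluorescence polarization of the labelled Tn7 tracer.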
TCR-CD3 inh = inhibitors of human TCR-CD3 interaction; AID 651800; TAMRA-labeled TCR probe fluorescence, biochemical; inhibition, % at 9.4 µM; 0.37% of 360,000 active;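 also: recombinant mutant TCR 2C K166C tagged with TAMRA read by polarization; 0% = receptor in buffer alone and 100% = receptor with positive control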
ABHD4 inh = inhibitors of mouse ABHD4 | inhibition, % at 8.92 µM | AID 720543 | purified mABHD4, FP-Rh probe fluorescence polarization | 0.54% of 370,000 active;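 active = inhibition exceeding the mean over every tested compound plus 3 SD, cut at about 30% in these data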;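 also: 0% = plate median of compound wells and 100% = S159A mutant with DMSO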
Target sequence (Q8VD66 whole entry, looked up): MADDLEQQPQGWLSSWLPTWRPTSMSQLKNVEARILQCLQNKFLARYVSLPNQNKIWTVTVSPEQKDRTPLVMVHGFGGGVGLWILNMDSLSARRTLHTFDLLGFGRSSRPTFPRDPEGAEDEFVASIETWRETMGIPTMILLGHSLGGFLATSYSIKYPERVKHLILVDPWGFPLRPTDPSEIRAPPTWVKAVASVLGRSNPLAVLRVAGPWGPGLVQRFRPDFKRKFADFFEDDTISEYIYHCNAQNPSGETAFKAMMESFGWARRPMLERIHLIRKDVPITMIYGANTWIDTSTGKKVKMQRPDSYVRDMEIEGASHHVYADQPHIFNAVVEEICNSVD
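Test system: mouse ABHD4 enzyme, wild type. Reagent: FP-Rh fluorescent activity-based probe, added after compound pre-incubation. Timing: pre-incubation 45 min, probe exposure 60 min, at 25 °C. Technique: FP readout, ex 525 nm / em 598 nm. Benchmarks: high control S159A mutant with DMSO, low control median of compound wells.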
HTRA1 conf = HTRA1 (human) inhibition, confirmation. shares compounds with HTRA1 inh. recombinant HTRA1, FP-rhodamine activity-based probe, fluorescence polarization. inhibition, % at 5.96 µM. 66% of 1,600 active. AID 540248;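 active = mean inhibition over three repeats above a set limit taken from the earlier primary screen, cut at about 37% in these data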;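 also: 0% = HTRA1 with DMSO and 100% = wells lacking HTRA1; inhibitors block probe binding so polarization drops and inhibition rises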
BSA probe FL = counter-screen for TCR-CD3 interaction inhibitors: BSA probe; inhibition, % at 9.4 µM; 10% of 1,200 active; shares compounds with TCR-CD3 inh; TAMRA-labeled BSA probe fluorescence counterscreen; in the data active = inhibition above about 23%;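 also: 0% = buffer low control and 100% = reference high control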
TCR-CD3 conf = confirmation of human TCR-CD3 interaction inhibitors | TAMRA-labeled TCR probe fluorescence binding assay | inhibition, % at 9.4 µM | shares compounds with TCR-CD3 inh | 48% of 1,200 active
Tn7 DDE conf = DD(E)-Tn7 binding inhibition, FP confirmation | inhibition, % at 8.3 µM | FP displacement of TRITC-Tn7 peptide from DD(E); 0% set at plate's compound-well median | shares compounds with DDE Tn7 FP inh | 5% of 460 active;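 active = inhibition above the campaign cutoff, the mean of compounds within control limits plus 3 SD, cut at about 14% in these data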;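 also: 100% = median FP of high control wells holding Aha-Tn7 inhibitor peptide; displacers lower polarization since freed probe rises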
DDE Tn7 FP ctr = counter-screen for inhibitors of Tn7 peptide binding to fibrin DD(E); shares compounds with DDE Tn7 FP inh; TRITC-Tn7 probe displacement, fluorescence polarization; inhibition, % at 8.3 µM; 3% of 460 active; AID 720633;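 active = inhibition above the cutoff, the mean of compounds lying between the control bounds plus 3 SD of those compounds, cut at about 17% in these data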;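 also: 0% = median of compound sample wells and 100% = excess unlabeled Aha-Tn7 peptide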
Tn6 DDE ctr = counter-screen hit for Tn6 peptide-fibrin DD(E) binding disruption. shares compounds with Tn6 DDE FP. TRITC-Tn6 fluorescence polarization displacement; 0% = median of compound wells, not DMSO. inhibition, % at 8.3 µM. 2% of 680 active;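 active = inhibition above the mean of test compounds lying between the control limits plus 3 SD of those, cut at about 14% in these data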;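 also: 0% = median of compound wells and 100% = wells with Aha-Tn7 blocking peptide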
Tn6 DDE conf = DD(E)-Tn6 binding inhibition, FP confirmation; 10% of 680 active; shares compounds with Tn6 DDE FP; FP displacement of TRITC-Tn6 peptide from DD(E); 0% = per-plate median of test wells; inhibition, % at 8.3 µM;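 active = inhibition above the mean of compounds lying within the control limits plus 3 SD, cut at about 16% in these data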;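 also: 100% = high control wells holding a competing inhibitor peptide at 10 µM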
mABHD4 conf = confirmation of mouse ABHD4 inhibitors. shares compounds with ABHD4 inh. purified mABHD4, FP-Rh probe fluorescence polarization. inhibition, % at 8.92 µM. 55% of 1,800 active;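 active = mean inhibition across replicates above the hit cutoff set in the primary screen, cut at about 30% in these data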;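 also: 0% = wild-type ABHD4 with DMSO and 100% = catalytically dead S159A mutant with DMSO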
Active calls of the source: *; nt = no result given; + = active, no number. Rows were chosen to be rich in hits. Some 1.8% of all compounds tested hit in one or more screens of this group. Rule as the data show it, unless noted: active = inhibition above about 19%; inactive = the rest.

SMILES	HTRA1 inh	Tn6 DDE FP	SIAE inh	DDE Tn7 FP inh	TCR-CD3 inh	ABHD4 inh	HTRA1 conf	mABHD4 conf	others
CCOC(=O)CCCNC(=O)OC1CC2CC1[C@H]1CCCCN1[C@H]2Cc1ccccc1 (stereo partly drawn)	nt	-5	-2	2	nt	-2	nt	nt
N#C/C(=C/c1ccc(O)c(O)c1)C(=O)NCc1ccc(Cl)cc1	81*	4	5	0	4	51*	87*	37*
CCN=c1scc(C)n1/N=C/c1ccc(O)c(O)c1O	60*	1	9	0	27*	60*	81*	49*	BSA probe FL=-20;TCR-CD3 conf=41*
O=C1c2ccccc2C(=O)c2c(Nc3ccc(CCO)cc3)ccc(O)c21	53*	5	12	6	0	48*	81*	75*
C[C@@H]1CCN(C2CC2)S(=O)(=O)c2c(cccc2N2CC[C@@H](N(C)C)C2)O1	nt	3	4	5	nt	0	nt	nt
CCN(CC)c1ccc(N=Cc2cc(Br)ccc2O)cc1	60*	0	11	1	8	45*	4	29
COc1ccc(N2C3=C(CC4=C2CCCC4=O)C(=O)CCC3)cc1	76*	6	14	10	2	59*	68*	16
CC1=NN(c2ccc(C)cc2)C(=O)/C1=C/c1ccc(-c2cc([N+](=O)[O-])ccc2O)o1	46*	-7	13	-9	-4	31*	53*	53*
Cc1ccc(SCc2cc(=O)c3c(=O)n(-c4ccccc4)[nH]c3[nH]2)cc1	56*	-4	16	-9	2	54*	8	35*
COc1ccc2c(c1)[C@]1(C(=O)N2C)C2=C(CCCC2=O)Oc2cc(C)oc(=O)c21	nt	11	11	-2	-3	4	nt	nt
CNc1ccc(Br)cc(C(=O)/C=C/c2cccc(Cl)c2Cl)c1=O	65*	-5	14	-2	7	42*	33	35*
Cc1cc(C)c2nc(NNC(=O)c3cc(=O)c4ccccc4o3)sc2c1	69*	2	2	4	-7	40*	59*	61*
COc1cc(NC(=O)c2ccc(-c3cccnc3)c3ccoc23)cc(OC)c1OC	nt	-8	-5	3	-7	-12	nt	nt
CCOc1cc(N2CCOCC2)c(OCC)cc1NC(=O)c1ccc(OC)cc1	5	-3	7	-9	6	2	nt	nt
COc1cc(C=NNc2ccc(S(=O)(=O)Nc3ccccc3C(=O)O)cc2[N+](=O)[O-])ccc1O	49*	-32	13	-1	7	64*	75*	91*
C=CC[C@@]1(c2ccc(Br)cc2OC)Oc2ccccc2-c2nccnc21	nt	-4	0	-1	nt	-5	nt	nt
CCC1CCc2sc(C(=O)OCC(=O)N(CCOC)c3c(N)n(Cc4ccccc4)c(=O)[nH]c3=O)cc2C1 (stereo not drawn)	-50	-9	6	-2	1	5	nt	nt
COc1ccc(S(=O)(=O)N2CCCCCC2)cc1C(=O)N(C)CCOc1ccc(Cl)cc1	-9	-6	-4	-3	3	-3	nt	nt
Cc1ccc(S(=O)(=O)Nc2cc(Cl)c(O)c3ncccc23)cc1	70*	-7	17	-9	-7	48*	54*	57*
Cc1ccc(CN2CCN(/N=C/c3ccc(C(=O)O)cc3)CC2)cc1	2	3	2	-4	5	-5	nt	nt
CN(C)c1ccc(N=Nc2ccc3ncccc3c2)cc1	13	3	-1	2	4	7	nt	nt
COC(=O)C1CN(Cc2ccccc2)CCS(=O)(=O)N1Cc1ccc(Cl)cc1 (stereo not drawn)	nt	-4	2	-7	nt	-4	nt	nt
O=S(=O)(O)c1cc(Cl)cc(N=Nc2ccc(O)cc2O)c1O	40*	23*	7	10	65*	70*	38*	-14	BSA probe FL=65*;TCR-CD3 conf=54*;Tn6 DDE ctr=2;Tn6 DDE conf=30*
CCNc1ccccc(C(=O)/C=C/c2ccc3c(c2)OCO3)c1=O	36*	5	16	-1	7	41*	19	22
O=C(O)c1cccc2c1C(=O)c1ccccc1C2=O	2	5	2	5	-2	5	nt	nt
Cc1cc(SCC(=O)N/N=C/c2ccc(O)c(O)c2)nc2ccccc12	78*	-3	3	-17	26*	35*	74*	31*	BSA probe FL=-10;TCR-CD3 conf=39*
Cc1cc2cc(CNC(=O)COc3ccccc3)ccc2n1C	45*	46*	7	3	27*	32*	5	-7	BSA probe FL=14;TCR-CD3 conf=9;Tn6 DDE ctr=4;Tn6 DDE conf=9
COC(=O)C1=C(C)N(Cc2ccccc2C(F)(F)F)C(=NCc2ccccc2C(F)(F)F)NC1c1ccc(Cl)cc1 (stereo not drawn)	nt	6	-5	1	3	7	nt	nt
COC(=O)[C@]12C[C@H](CC(=O)N3CCSCC3)C(=O)N(Cc3ccc(Cl)cc3Cl)C1=C[C@H](C(C)(C)C)O[C@@H]2C	nt	2	7	-3	nt	-9	nt	nt
COc1cccc2c1C(=O)c1c(O)c3c(c(O)c1C2=O)C[C@@](O)(C(C)=O)C[C@@H]3O[C@H]1C[C@H](N)[C@H](O)[C@H](C)O1	72*	+	45*	18*	162*	62*	74*	48*	BSA probe FL=183*;TCR-CD3 conf=150*;Tn7 DDE conf=-9;DDE Tn7 FP ctr=93*;Tn6 DDE ctr=-9;Tn6 DDE conf=93*

Source: PubChem BioAssay (The Scripps Research Institute Molecular Screening Center)
